Data taken from ChEMBL document CHEMBL4680095, “Potent Antitumor Activities and Structure Basis of the Chiral β-Lactam Bridged Analogue of Combretastatin A-4 Binding to Tubulin” (J Med Chem, 2016).
Calls of active or inactive are those of the source. The rule behind the calls is not given here.

Experiments:
[1] = Toxicity in Balb/C mouse; settings: in vivo
[2] = Inhibition of pig brain tubulin polymerization incubated for 20 mins by spectrophotometry; type: tissue-based, Sus scrofa
HeLa = assay: Growth inhibition of human HeLa cells; type: functional, cell-based
SK-OV-3 = assay: Growth inhibition of human SK-OV-3 cells; type: functional, cell-based
A2780 [3] = assay: Growth inhibition of human A2780 cells; type: functional, cell-based
MDA-MB-231 = assay: Growth inhibition of human MDA-MB-231 cells; type: functional, cell-based
[4] = Toxicity in Balb/C mouse xenografted with human A2780 cells assessed as induction of abnormalities of visceral organs at 12.5 mg/kg, ip dosed once every 2 days; type: organism-based; settings: in vivo, 48 h, time 2 day
Summary of the method: (§1)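 Xenograft model built by subcutaneous inoculation of A2780 cells into female Balb/C nude mice, then treated at 12.5 mg/kg. Read-outs named per line: tumor growth, main organs examined for abnormalities, body weight monitored.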

A2780 [5] = assay: Antitumor activity against human A2780 cells xenografted in Balb/C mouse assessed as inhibition of tumor growth at 12.5 mg/kg, ip dosed once every 2 days; type: functional, organism-based; settings: time 2.0 day; summary of the method: as §1
[6] = Toxicity in Balb/C mouse xenografted with human A2780 cells assessed as induction of body weight loss at 12.5 mg/kg, ip dosed once every 2 days; type: organism-based; settings: in vivo, 48 h, time 2 day; summary of the method: as §1

Compound | LD50 [1] [mg/kg] | IC50 [2] [nM] | IC50 (HeLa) [nM] | IC50 (SK-OV-3) [nM] | IC50 (A2780 [3]) [nM] | IC50 (MDA-MB-231) [nM] | Activity [4] | TGI (A2780 [5]) | Activity [6]
COc1cc2c(c(OC)c1OC)-c1ccc(OC)c(=O)cc1[C@@H](NC(C)=O)CC2 [COLCHICINE] | 4 | – | – | – | – | – | – | – | –
COc1ccc(/C=C\c2cc(OC)c(OC)c(OC)c2)cc1O [COMBRETASTATIN A4] | – | 1320 | – | – | – | – | – | – | –
C=C1C(=O)N(c2cc(OC)c(OC)c(OC)c2)[C@H]1c1ccc(OC)c(O)c1 | – | 6600 | 243 | 114 | 115 | 308 | – | – | –
C=C1C(=O)N(c2cc(OC)c(OC)c(OC)c2)[C@@H]1c1ccc(OC)c(O)c1 | – | > 100000 | 5500 | 3500 | 4600 | > 10000 | – | – | –
COc1ccc([C@H]2[C@@H](C)C(=O)N2c2cc(OC)c(OC)c(OC)c2)cc1O | > 500 | 3500 | 63 | 57 | 31 | 56 | Non-Toxic | Active | Non-Toxic
